Assay results taken from ChEMBL document CHEMBL1123127, “Comparison of the hypolipidemic activity of cyclic vs. acyclic imides” (1985).

Experiments:
Mus musculus [1] = experiment: Reduction in serum cholesterol in CF1 mice on day 9 following 20 mg/kg i.p. o.d. for 16 days.; format: functional; settings: ip, route intraperitoneal
Summary of the method: (§1)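 Mice dosed at 20 mg/kg per day for 16 days. On days 9 and 16, blood was taken by tail-vein bleeding into nonheparinized microcapillary tubes and spun for 3 min to give serum. Serum cholesterol was measured by a modified Liebermann–Burchard reaction.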

Mus musculus [2] = experiment: Reduction in serum cholesterol in CF1 mice on day 16 following 20 mg/kg i.p. o.d. for 16 days.; format: functional; settings: ip, 384 h, route intraperitoneal; summary of the method: as §1
Mus musculus [3] = experiment: Reduction in serum triglyceride in CF1 mice on day 14 following 20 mg/kg i.p. o.d. for 16 days.; settings: ip

With `CCOC(=O)CCN(C(C)=O)C(C)=O` the inhibition in vivo at 20 mg/kg (Mus musculus [1]) was 11%, the inhibition in vivo at 20 mg/kg (Mus musculus [2]) was 25% and the serum triglyceride % inhibition at 20 mg/kg (Mus musculus [3]) was 11%.
In the case of `CC(=O)CCN1C(=O)CCC1=O`, the inhibition in vivo at 20 mg/kg (Mus musculus [1]) is reported as 12%, the inhibition in vivo at 20 mg/kg (Mus musculus [2]) is reported as 10% and the serum triglyceride % inhibition at 20 mg/kg (Mus musculus [3]) is reported as 25%.
`CCCCN(C(C)=O)C(C)=O` showed an inhibition in vivo at 20 mg/kg (Mus musculus [1]) of 11%, an inhibition in vivo at 20 mg/kg (Mus musculus [2]) of 20% and a serum triglyceride % inhibition at 20 mg/kg (Mus musculus [3]) of 0%.
In the case of `CCOC(=O)CCN1C(=O)CCC1=O`, the inhibition in vivo at 20 mg/kg (Mus musculus [1]) is reported as 11%, the inhibition in vivo at 20 mg/kg (Mus musculus [2]) is reported as 23% and the serum triglyceride % inhibition at 20 mg/kg (Mus musculus [3]) is reported as 23%.
In the case of `CC(=O)CCn1c(=O)c2ccccc2c2ccccc2c1=O`, the inhibition in vivo at 20 mg/kg (Mus musculus [1]) is reported as 23%, the inhibition in vivo at 20 mg/kg (Mus musculus [2]) is reported as 23% and the serum triglyceride % inhibition at 20 mg/kg (Mus musculus [3]) is reported as 10%.
In the case of `O=C1NC(=O)c2ccccc21` [PHTHALIMIDE], the inhibition in vivo at 20 mg/kg (Mus musculus [1]) is reported as 37%, the inhibition in vivo at 20 mg/kg (Mus musculus [2]) is reported as 43% and the serum triglyceride % inhibition at 20 mg/kg (Mus musculus [3]) is reported as 56%.
Work on `CC(=O)NC(C)=O` [DIACETAMIDE] yielded an inhibition in vivo at 20 mg/kg (Mus musculus [1]) of 4%, an inhibition in vivo at 20 mg/kg (Mus musculus [2]) of 18% and a serum triglyceride % inhibition at 20 mg/kg (Mus musculus [3]) of 2%.
Molecule `CCCCN(C(=O)c1ccccc1)C(=O)c1ccccc1` has an inhibition in vivo at 20 mg/kg (Mus musculus [1]) of 23%, an inhibition in vivo at 20 mg/kg (Mus musculus [2]) of 19% and a serum triglyceride % inhibition at 20 mg/kg (Mus musculus [3]) of 30%.
Molecule `O=C(NC(=O)c1ccccc1)c1ccccc1` has an inhibition in vivo at 20 mg/kg (Mus musculus [1]) of 14%, an inhibition in vivo at 20 mg/kg (Mus musculus [2]) of 35% and a serum triglyceride % inhibition at 20 mg/kg (Mus musculus [3]) of 7%.
`CCCCN1C(=O)CCC1=O` was tested, and the inhibition in vivo at 20 mg/kg (Mus musculus [1]) was 0%, the inhibition in vivo at 20 mg/kg (Mus musculus [2]) was 15% and the serum triglyceride % inhibition at 20 mg/kg (Mus musculus [3]) was 35%.
Work on `O=C(O)CCn1c(=O)c2ccccc2c2ccccc2c1=O` yielded an inhibition in vivo at 20 mg/kg (Mus musculus [1]) of 12%, an inhibition in vivo at 20 mg/kg (Mus musculus [2]) of 16% and a serum triglyceride % inhibition at 20 mg/kg (Mus musculus [3]) of 25%.
`O=c1[nH]c(=O)c2ccccc2c2ccccc12` showed an inhibition in vivo at 20 mg/kg (Mus musculus [1]) of 19%, an inhibition in vivo at 20 mg/kg (Mus musculus [2]) of 18% and a serum triglyceride % inhibition at 20 mg/kg (Mus musculus [3]) of 19%.
Molecule `O=C(O)CCN1C(=O)CCC1=O` has an inhibition in vivo at 20 mg/kg (Mus musculus [1]) of 32%, an inhibition in vivo at 20 mg/kg (Mus musculus [2]) of 39% and a serum triglyceride % inhibition at 20 mg/kg (Mus musculus [3]) of 44%.
In the case of `O=C1CCC(=O)N1` [SUCCINIMIDE], the inhibition in vivo at 20 mg/kg (Mus musculus [1]) is reported as 2%, the inhibition in vivo at 20 mg/kg (Mus musculus [2]) is reported as 27% and the serum triglyceride % inhibition at 20 mg/kg (Mus musculus [3]) is reported as 32%.
Work on `CC(=O)CCN(C(=O)c1ccccc1)C(=O)c1ccccc1` yielded an inhibition in vivo at 20 mg/kg (Mus musculus [1]) of 23%, an inhibition in vivo at 20 mg/kg (Mus musculus [2]) of 26% and a serum triglyceride % inhibition at 20 mg/kg (Mus musculus [3]) of 39%.
For `CC(=O)CCN(C(C)=O)C(C)=O`, the inhibition in vivo at 20 mg/kg (Mus musculus [1]) was 14%, the inhibition in vivo at 20 mg/kg (Mus musculus [2]) was 30% and the serum triglyceride % inhibition at 20 mg/kg (Mus musculus [3]) was 20%.
Work on `CCOC(=O)C(C)(C)Oc1ccc(Cl)cc1` [CLOFIBRATE] yielded an inhibition in vivo at 20 mg/kg (Mus musculus [1]) of 12%, an inhibition in vivo at 20 mg/kg (Mus musculus [2]) of 13% and a serum triglyceride % inhibition at 20 mg/kg (Mus musculus [3]) of 25%.
`CC(=O)N(CCC(=O)O)C(C)=O` gave an inhibition in vivo at 20 mg/kg (Mus musculus [1]) of 20%, an inhibition in vivo at 20 mg/kg (Mus musculus [2]) of 21% and a serum triglyceride % inhibition at 20 mg/kg (Mus musculus [3]) of 21%.
In the case of `CCCCn1c(=O)c2ccccc2c2ccccc2c1=O`, the inhibition in vivo at 20 mg/kg (Mus musculus [1]) is reported as 22%, the inhibition in vivo at 20 mg/kg (Mus musculus [2]) is reported as 23% and the serum triglyceride % inhibition at 20 mg/kg (Mus musculus [3]) is reported as 48%.
